Only some compounds are listed: those with a hit (about 2.8% of all), similar ones and a draw of the others.
EP2 antag = inhibitors of human EP2 prostaglandin E2 receptor | C6 glioma cells expressing human EP2, cAMP TR-FRET; cells stimulated with saturating PGE2 | 0.52% of 260,000 active | inhibition, % at 25 µM | P43116;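 active means percent inhibition above 40 after rounding to a whole number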;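 further: rat C6 glioma host cells with rolipram phosphodiesterase inhibitor present; the protocol text gives 20 µM as final concentration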
NPY Y1 blocker = antagonists of human neuropeptide Y receptor Y1. inhibition, % at 3.6 µM. HEK293-CNG Y1 cells, membrane potential fluorescence; NPY at EC95, then isoproterenol. P25929. 1% of 200,000 active. AID 1040;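 active means inhibition above the campaign mean inhibition of all tested compounds plus 3 SD, cut at about 20% in these data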
Target sequence (P25929 whole entry, looked up): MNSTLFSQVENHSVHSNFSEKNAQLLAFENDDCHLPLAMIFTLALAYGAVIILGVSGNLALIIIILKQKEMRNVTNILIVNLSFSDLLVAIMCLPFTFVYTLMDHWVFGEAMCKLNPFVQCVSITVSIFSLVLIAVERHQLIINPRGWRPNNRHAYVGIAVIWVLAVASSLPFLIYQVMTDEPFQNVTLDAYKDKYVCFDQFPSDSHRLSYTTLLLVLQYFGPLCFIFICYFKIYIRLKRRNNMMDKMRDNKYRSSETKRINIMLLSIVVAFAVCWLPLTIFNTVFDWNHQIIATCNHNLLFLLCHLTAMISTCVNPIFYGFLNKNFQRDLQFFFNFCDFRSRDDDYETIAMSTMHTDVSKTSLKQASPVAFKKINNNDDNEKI
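Assay system: HEK293 Y1/CNG channel cell line; Doses: single compound dose of 3.6 µM, 0.4% DMSO; Timing: dye 3 h, compound 60 min room temperature, stimulation 45 min; Technique: Membrane-potential fluorescent dye readout; Measure: % inhibition of NPY effect.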
NPY Y2 blocker = antagonists of human neuropeptide Y receptor Y2; 0.99% of 140,000 active; P49146; NPY-Y2 expressing cells, antagonist mode; inhibition, % at 2.7 µM; AID 793; in the data active means inhibition above about 17%
NPY1 pot ag = potentiators or agonists of human neuropeptide Y receptor Y1; P25929; NPY-Y1 expressing cells, potentiator/agonist activation; activation, % at 3.6 µM; 0.37% of 220,000 active; AID 1304; in the data active means activation above about 33%, passing the limit was not always enough;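 further: cells stimulated with NPY at EC10 then isoproterenol at EC100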
NPY2 pot ag = potentiates or activates human NPY-Y2 receptor; cells expressing NPY-Y2, potentiator/agonist read-out; activation, % at 3.6 µM; 0.45% of 220,000 active; in the data active means activation above about 27%;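 further: cells stimulated with NPY near EC25 plus isoproterenol at EC100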
EP2 mod = EP2 receptor (human) modulation; EP2-expressing cells, cAMP HTRF FRET, PGE2 co-stimulation; 0.83% of 260,000 active; induction, % at 25 µM; P43116;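 active means compounds whose cAMP rise, as percent of the full-agonist control response, exceeds 60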;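 further: rat C6 glioma line stably carrying human EP2 under a CMV promoter; the protocol text gives 20 µM as final concentration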
EP2 confirm = human EP2 receptor cAMP induction, negative in counter-screens. shares compounds with EP2 mod. C6 glioma EP2 cells, cAMP HTRF induction; plus low (about EC15) PGE2 agonist. calls only at 20 µM (by protocol). 47% of 1,300 active. AID 1080;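 active means cAMP induction above 50% in the main assay while under 30% in all four parallel counter assays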;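 further: rat C6 glioma cells stably expressing human EP2 receptor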
Hits are given with their value; . = inactive; / = no result given; + = active, no number; ! = not active in a repeat.

SMILES	EP2 antag	NPY Y1 blocker	NPY Y2 blocker	NPY1 pot ag	NPY2 pot ag	EP2 mod	EP2 confirm
Cc1c(OCc2ccccc2)c(=O)ccn1Cc1ccc(Cl)cc1	.	.	.	.	.	67.1	.
Cc1cc(C)cc(NC(=S)/C(=C(\[O-])c2ccc(Cl)cc2Cl)[n+]2ccccc2)c1	.	.	/	.	.	.	/
COc1ccc(OC)c(NC(=O)CSc2nnc(-c3ccccc3Br)o2)c1	.	/	/	/	/	.	/
O=C(O)c1cccc(NN=C2c3ccccc3-c3ccccc32)c1	.	.	/	.	.	75.3	.
CC1CN(C(=O)c2ccccc2Nc2ccc(SC(F)F)cc2)CC(C)O1 (configuration not stated)	.	.	/	.	.	.	/
COc1ccccc1C1(O)CC2CCC(C1)N2c1ncnc2nc[nH]c12 (configuration not stated)	/	/	/	/	/	.	/
COc1cnc(N(C)C)nc1Sc1cccc(Cl)c1	.	.	.	.	.	76	+
Cc1cc(C)c2[nH]c(C(=O)NCCNC(=O)c3ccccn3)c(C)c2c1	.	/	/	/	/	.	/
COc1cc2ccc(=O)oc2c(CC=C(C)C)c1OC	.	/	/	/	/	.	/
COc1ccc(C2=Nn3c(nnc3-c3ccccc3)SC2)cc1OC	.	.	.	.	.	70	.
CCN(CC)C(=O)CN(c1cc2c(cc1OC)oc1ccccc12)S(=O)(=O)c1ccc(C)cc1	.	.	.	.	.	91.4	.
Cn1c(=O)c2c(SCc3cccnc3)nc(CC(C)(C)C)nc2n(C)c1=O	.	.	.	.	.	.	+
CCCCc1ccc(-n2c(Cc3cccs3)n[nH]c2=S)cc1	.	.	/	.	.	70.6	+
Cc1cc(C)c2c(=O)n(CC(=O)Nc3ccc(Br)c(C)c3)sc2n1	.	/	/	.	.	.	/
Cc1cc(OC(=O)c2cc(Cl)nc3ccccc23)ccc1Cl	.	.	.	.	.	.	/
CCCOc1ccccc1Cn1c(=O)oc2ccc(C)cc21	.	20.3	21.0	.	.	83.9	+
CCCC(=O)O[C@H]1C[C@@H](C)N(C(=O)c2ccccc2)c2ccc(C)cc21	.	.	.	.	.	76	.
COC(=O)CNC(c1ccccc1)c1cc(C)ccc1NS(=O)(=O)c1ccc(C)cc1 (configuration not stated)	.	.	.	.	.	.	/
NS(=O)(=O)c1ccc(N=Nc2ccc(=O)[nH]c2O)cc1	.	/	/	.	.	.	/
CCC(C)N(C)C(=O)c1cc2ccccc2c(-c2ccccc2Cl)n1 (configuration not stated)	.	.	/	.	.	69.8!	.
N#CC(C#N)=C(Nc1ccc(F)cc1)SCc1cccc(Br)c1	.	.	.	.	.	.	/
CCOc1ccc(N(Cc2ccc(OC)c(OC)c2)C(=O)c2ccco2)cc1	.	.	/	.	.	.	/
Cc1ccc(C)c2[nH]c(=O)c(CN(C(=O)c3ccncc3)C3CCCCC3)cc12	.	/	/	/	/	.	/
Cc1ccc(C2CC2c2n[nH]c(=S)n2-c2ccc(C)cc2)cc1 (configuration not stated)	.	.	.	.	.	.	.
CCC(C)(C)n1nnnc1CN(Cc1cccs1)Cc1cc2ccc(C)cc2[nH]c1=O	.	/	/	/	/	.	/
SMILES	EP2 antag	NPY Y1 blocker	NPY Y2 blocker	NPY1 pot ag	NPY2 pot ag	EP2 mod	EP2 confirm
Cc1noc(C)c1CSc1ncnc2sc3c(c12)CCCCC3	.	.	.	.	.	.	+
C=CCOc1nc(-c2ccncc2)nc2ccccc12	.	.	.	.	.	69	+
Cn1cnnc1SC1c2cccc3cccc(c23)C1NS(=O)(=O)c1ccccc1 (configuration not stated)	.	.	.	.	.	.	/
O=C(Nc1ccc(Oc2ccccc2)cc1)C1CC1	.	.	/	.	.	.	/
C=CCc1cc(C=O)cc(OC)c1OCc1ccc(Cl)cc1	.	.	.	.	.	83	+
CC(=O)NC(c1ccccc1)c1cccnc1 (configuration not stated)	.	.	.	.	.	70	.
COc1ccc(CN2CCc3c(nc(N4CC(C)OC(C)C4)[nH]c3=O)C2)cc1OC (configuration not stated)	/	/	/	/	/	.	/
Cc1cc(C)n2c(=O)c3ccc(Cl)cc3nc2c1C#N	.	.	/	.	.	.	/
Cc1ccc2c(c1)N(Cc1cccc(Cl)c1)C(=O)c1cccnc1O2	.	.	.	.	.	71.0	+
Cc1ccc2c(c1)-c1nc3ccccc3cc1C2=NC1CCCCC1	.	.	.	.	.	69.9	.
CCCNS(=O)(=O)c1ccc(-n2cnnn2)c(OC)c1	.	.	/	.	.	.	/

Source: PubChem BioAssay (several laboratories)
